From article PMC10099996 (Chembiochem, 2022)
Values after ≈ are worked out from the molar mass of the structure shown.

Assays:
[1] = system: S. aureus ATCC 29213 (MSSA); assay: MIC determination; format: cell-based; conditions: Table 1; lysogeny broth (LB) supplemented with 0.3 mM ZnSO4; 37 °C, 18 h; visual inspection; median of a minimum of triplicates
Summary of the method: (§1)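 Strains from glycerol stocks are grown overnight on blood agar at 37 °C. A single colony goes into TSB and grows at 37 °C to OD600 0.5, then is diluted 100-fold in ZnSO₄-supplemented LB to 10⁶ CFU mL⁻¹. Test compounds are 2-fold serially diluted in the same medium, in triplicate, and mixed with an equal volume of inoculum. Plates are sealed under breathable membranes and incubated 18 h at 37 °C, shaking at 600 rpm. MIC is read visually.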

S. aureus USA300 (MRSA) = assay: MIC determination; format: cell-based; conditions: Table 1; lysogeny broth (LB) supplemented with 0.3 mM ZnSO4; 37 °C, 18 h; visual inspection; median of a minimum of triplicates
Summary of the method: as §1

S. simulans 22 = assay: MIC determination; format: cell-based; conditions: Table 1; lysogeny broth (LB) supplemented with 0.3 mM ZnSO4; 37 °C, 18 h; visual inspection; median of a minimum of triplicates
Summary of the method: as §1

E. faecium E980 = assay: MIC determination; format: cell-based; conditions: Table 1; lysogeny broth (LB) supplemented with 0.3 mM ZnSO4; 37 °C, 18 h; visual inspection; median of a minimum of triplicates
Summary of the method: as §1

[2] = degradation product of bacitracin A; cited from earlier work
[3] = formation in vivo limits systemic applications; cited from earlier work

Compound: CN[C@H](CC(C)C)C(=O)N[C@H]1C(=O)N[C@@H](CC(N)=O)C(=O)N[C@H]2C(=O)N[C@H]3C(=O)N[C@H](C(=O)N[C@H](C(=O)O)c4cc(O)cc(O)c4-c4cc3ccc4O)[C@H](O)c3ccc(c(Cl)c3)Oc3cc2cc(c3O[C@@H]2O[C@H](CO)[C@@H](O)[C@H](O)[C@H]2O[C@H]2C[C@](C)(N)[C@H](O)[C@H](C)O2)Oc2ccc(cc2Cl)[C@H]1O [Vancomycin]
- MIC S. aureus ATCC 29213 (MSSA) [1]: 1 µg/mL (≈ 0.69 µM)
- MIC S. aureus USA300 (MRSA) (S. aureus USA300 (MRSA)): 2 µg/mL (≈ 1.38 µM)
- MIC S. simulans 22 (S. simulans 22): 0.5 µg/mL (≈ 0.345 µM)
- MIC E. faecium E980 (E. faecium E980): 0.5 µg/mL (≈ 0.345 µM)

Compound: bacitracin F
- antibiotic activity [2]: inactive
- nephrotoxicity [3]: nephrotoxic
